Experiments:
Glutamate NMDA receptor = assay: Inhibition of [3H]MK-801 binding to N-methyl-D-aspartate glutamate receptor in rat brain cortical membranes.; format: cell membranes, Membrane
Mus musculus [1] = assay: Effective dose at which half of the mice were protected against the lethality induced by 200 mg/kg NMDA.; format: functional; conditions: read-out: ID50 (the source's name)
Outline: (§1)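 Male mice (20 to 30 g), groups of five, given test compound s.c. (0.01 mL/g) at different doses; NMDA 200 mg/kg i.p. 15 min later. Each mouse observed 20 min in an individual jar; percentage dying recorded. ID50 from log-probit analysis of four doses, or mean ± SEM of up to four independent experiments.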

Mu-type opioid receptor = Mu-type opioid receptor (Rattus norvegicus, UniProt P33535); assay: Inhibition of [3H]dihydromorphine binding to opioid receptor mu 1 in rat brain cortical membranes.; format: cell membranes, Membrane
Mu-type opioid receptor, sequence (P33535 whole entry): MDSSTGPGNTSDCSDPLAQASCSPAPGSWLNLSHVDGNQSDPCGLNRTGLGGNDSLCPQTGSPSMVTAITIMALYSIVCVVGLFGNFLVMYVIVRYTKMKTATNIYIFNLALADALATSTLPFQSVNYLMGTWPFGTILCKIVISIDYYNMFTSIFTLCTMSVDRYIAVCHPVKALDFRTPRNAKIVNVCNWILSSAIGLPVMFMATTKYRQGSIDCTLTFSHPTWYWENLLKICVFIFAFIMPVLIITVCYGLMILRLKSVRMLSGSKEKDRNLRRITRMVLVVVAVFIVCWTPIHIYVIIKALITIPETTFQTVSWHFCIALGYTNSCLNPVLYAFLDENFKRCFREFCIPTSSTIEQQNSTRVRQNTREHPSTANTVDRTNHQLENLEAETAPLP
Outline: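 Rat brain without cerebellum membranes incubated 30 min at 25 °C with 0.5 nmol/L [3H]dihydromorphine. Binding stopped by rapid filtration; filter radioactivity counted by scintillation. Ki from computer-aided curve fitting.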

Mus musculus [2] = assay: The ID50 value represent the effective dose at which half of the mice were protected against the lethality induced by 200 mg/kg NMDA; format: functional; conditions: read-out: ID50 (the source's name); outline: as §1
Mus musculus [3] = assay: The ID50 values represent the effective dose at which half of the mice were protected against the lethality induced by 200 mg/kg NMDA; format: functional; conditions: read-out: ID50 (the source's name); outline: as §1

SMILES | Ki (Glutamate NMDA receptor) [nM] | ED50 (Mus musculus [1]) [mg/kg] | Ki (Mu-type opioid receptor) [nM] | ED50 (Mus musculus [2]) [mg/kg] | ED50 (Mus musculus [3]) [mg/kg]
CC[C@H](CN1CC[C@]2(C)c3cc(O)ccc3C[C@@H]1[C@H]2C)OC | 557 | 3 |  |  | 
CO[C@@H](C)CN1CC[C@@]2(C)c3ccc(O)cc3C[C@@H]1C2(C)C | 7.1 | 2.1 | 18.2 |  | 
CCCN1CC[C@]2(C)c3cc(O)ccc3C[C@@H]1[C@@H]2C | 588 | > 30 |  |  | 
CO[C@H](C)CN1CC[C@@]2(C)c3ccc(O)cc3C[C@@H]1C2(C)C | 4.5 | 0.4 | 3400 |  | 
CCC[C@@H](CN1CC[C@]2(C)c3cc(O)ccc3C[C@@H]1[C@H]2C)OC | 490 |  |  |  | 
CO[C@H](C)CN1CC[C@]2(C)c3cc(O)ccc3C[C@@H]1[C@@H]2C | 248 | 7.2 | 146 |  | 
CO[C@@H](C)CN1CC[C@@]2(C)c3cc(O)ccc3C[C@H]1[C@@H]2C | > 100000 |  |  |  | 
CO[C@@H](C)CN1CC[C@@]2(C)c3ccccc3C[C@@H]1C2(C)C | 15.8 | 23 | 144 |  | 
CCO[C@H](C)CN1CC[C@]2(C)c3cc(O)ccc3C[C@@H]1[C@@H]2C | 1840 |  |  |  | 
C=CCN1CC[C@@]2(C)c3cc(O)ccc3C[C@H]1[C@H]2C | 1210 | 8.2 |  |  | 
CO[C@H](C)CN1CC[C@@]2(C)c3cc(O)ccc3C[C@H]1[C@@H]2C | 76600 | > 30 | 34800 |  | 
CO[C@H](C)CN1CC[C@]2(C)c3cc(O)ccc3C[C@H]1C2(C)C | 13900 |  | 14000 |  | 
CO[C@H](C)CN1CC[C@@]2(C)c3ccccc3C[C@@H]1C2(C)C | 29.9 |  | 42300 | 6.8 | 
CO[C@H](C)CN1CC[C@]2(C)c3cc(O)ccc3C[C@@H]1[C@H]2C | 195 | 0.9 | 212 |  | 
C=CCN1CCC2(C)c3c(O)cccc3CC1C2(C)C (configuration not stated) | 106 | 1.7 |  |  | 
COC(C)(C)CN1CC[C@]2(C)c3cc(O)ccc3C[C@@H]1[C@@H]2C | 281 | 2.9 | 5.6 |  | 
CCO[C@@H](C)CN1CC[C@]2(C)c3cc(O)ccc3C[C@@H]1[C@@H]2C | 1150 |  |  |  | 
CO[C@H](C)CN1CC[C@@]2(C)c3cc(O)ccc3C[C@H]1[C@H]2C | 9550 | > 30 | 18400 |  | 
CO[C@@H](C)CN1CC[C@@]2(C)c3c(O)cccc3C[C@@H]1C2(C)C | 15 | 0.8 | 20.9 |  | 
COC(C)(C)CN1CC[C@]2(C)c3cc(O)ccc3C[C@@H]1[C@H]2C | 221 | 5.5 |  |  | 
CO[C@H](C)CN1CC[C@]2(C)c3ccc(O)cc3C[C@H]1C2(C)C | 545 |  |  |  | 
CCC[C@H](CN1CC[C@]2(C)c3cc(O)ccc3C[C@@H]1[C@H]2C)OC | 1840 |  |  |  | 
CO[C@@H](C)CN1CC[C@]2(C)c3cc(O)ccc3C[C@H]1C2(C)C | 50400 | > 30 | 6020 |  | 
C=CCN1CCC2(C)c3cc(O)ccc3CC1C2(C)C (configuration not stated) | 380 | 4.7 |  |  | 

SMILES | Ki (Glutamate NMDA receptor) [nM] | ED50 (Mus musculus [1]) [mg/kg] | Ki (Mu-type opioid receptor) [nM] | ED50 (Mus musculus [2]) [mg/kg] | ED50 (Mus musculus [3]) [mg/kg]
CO[C@H](C)CN1CC[C@@]2(C)c3c(O)cccc3C[C@@H]1C2(C)C | 34 | 0.5 | 11400 |  | 
CCCN1CC[C@@]2(C)c3cc(O)ccc3C[C@H]1[C@H]2C | 2850 | > 30 |  |  | 
CO[C@@H](C)CN1CC[C@@]2(C)c3cc(O)ccc3C[C@@H]1C2(C)C | 5.6 | 0.2 | 1.6 |  | 
C=CCN1CCC2(C)c3cccc(O)c3CC1C2(C)C (configuration not stated) | 630 | 10.4 |  |  | 
CO[C@H](C)CN1CC[C@@]2(C)c3cc(O)ccc3C[C@@H]1C2(C)C | 12.4 | 0.7 | 108 |  | 
CO[C@@H](C)CN1CC[C@]2(C)c3cc(O)ccc3C[C@@H]1[C@H]2C | 35.7 | 0.6 | 3.5 |  | 
C=CCN1CCC2(C)c3ccc(O)cc3CC1C2(C)C (configuration not stated) | 99 | 5 |  |  | 
CO[C@@H](C)CN1CC[C@]2(C)c3ccc(O)cc3C[C@H]1C2(C)C | 685 | 81 | 1340 |  | 
CS[C@H](C)CN1CC[C@]2(C)c3cc(O)ccc3C[C@@H]1[C@H]2C | 406 |  | 236 |  | 
CC[C@@H](CN1CC[C@]2(C)c3cc(O)ccc3C[C@@H]1[C@H]2C)OC | 66 | 0.3 |  |  | 
CO[C@H](C)CN1CC[C@]2(C)c3c(O)cccc3C[C@H]1C2(C)C | 364 |  |  |  | 
CCO[C@H](C)CN1CC[C@]2(C)c3cc(O)ccc3C[C@@H]1[C@H]2C | 1290 |  |  |  | 
CCCN1CC[C@]2(C)c3cc(O)ccc3C[C@@H]1[C@H]2C | 373 |  |  |  | 
C[C@@H]1[C@H]2Cc3ccc(O)cc3[C@@]1(C)CCN2C[C@@H](C)O | 425 |  |  |  | 
CS[C@@H](C)CN1CC[C@]2(C)c3cc(O)ccc3C[C@@H]1[C@@H]2C | 223 | 1.7 | 3.2 |  | 
CO[C@@H](C)CN1CC[C@@]2(C)c3cc(O)ccc3C[C@H]1[C@H]2C | 22000 | > 30 | 5300 |  | 
CS[C@H](C)CN1CC[C@]2(C)c3cc(O)ccc3C[C@@H]1[C@@H]2C | 1090 |  | 7.7 |  | 
C=CCN1CC[C@]2(C)c3cc(O)ccc3C[C@@H]1[C@@H]2C | 1500 | > 30 |  |  | 
COCCCN1CC[C@]2(C)c3cc(O)ccc3C[C@@H]1[C@@H]2C | 991 |  |  |  | > 30
CCCN1CC[C@@]2(C)c3cc(O)ccc3C[C@H]1[C@@H]2C | 43600 |  |  |  | 
CCO[C@@H](C)CN1CC[C@]2(C)c3cc(O)ccc3C[C@@H]1[C@H]2C | 1260 |  |  |  | 
CO[C@@H](C)CN1CC[C@]2(C)c3cc(O)ccc3C[C@@H]1[C@@H]2C | 234 | 2.3 | 1 |  | 
CS[C@@H](C)CN1CC[C@]2(C)c3cc(O)ccc3C[C@@H]1[C@H]2C | 83 | 2.1 | 97 |  | 
